Values after ≈ are worked out from the molar mass of the structure shown. Starred links: 1 amine or outer side, 2 acyl side, 3 side chain; linkers in the order of their positions; H or OH if unused. Positions of bridges follow the written chain, without caps; N, C: chain ends. Non-standard residues stand in square brackets, D forms with d. Residues, ends and D or L forms follow the SMILES beside them. Chains are numbered I, II in the order given. Actinocin(1to9) = Cc1c2oc3c(C)ccc(C(=O)[*:2])c3nc-2c(C(=O)[*:1])c(N)c1=O; NMeV = CN[C@H](C(=O)O)C(C)C; Sar = CNCC(=O)O
Columns and labels:
P388 [1] = assay: Percent increase in life span observed in P-388 cells infected male CDF1 hybrid mice after intraperitoneal administration at 750 ug/kg optimal dose; format: functional, Mus musculus
How it was run: (§1)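 Male CDF1 mice, seven per group, given 10^6 P388 cells ip on day 0. Drugs were given ip in 10% Me2SO-saline on days 1, 5 and 9, with solutions kept at 0-4 °C, protected from light and checked for homogeneity by HPLC. A range of doses was run and the optimal nontoxic dose reported. Read-outs were median survival time, percent increase in life span, and cures (over-60-day survivors, average of two experiments).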

P388 [2] = assay: Median survival time observed in P-388 cells infected male CDF1 hybrid mice after intraperitoneal administration at 750 ug/kg optimal dose; format: functional, Mus musculus; how it was run: as §1
CCRF-CEM = assay: Growth inhibitory activity against human lymphoblastic leukemia cells(CCRF-CEM); format: functional; conditions: read-out: ID50 (the source's name)
How it was run: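 Log-phase human lymphoblastic leukemia CCRF-CEM cells grown in suspension culture. Compounds dissolved in Me2SO, final growth medium contained 5% Me2SO. Test solutions kept at 0-4 °C, protected from light, homogeneity checked by HPLC before testing. ID50 reported in ng/mL.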

Mus musculus = organism: Mus musculus; assay: Male CDF1 hybrid treated mice out of seven which survived over 60 days after the treatment.; format: functional; how it was run: as §1
P388 [3] = assay: Percent increase in life span observed in P-388 cells infected male CDF1 hybrid mice after intraperitoneal administration at 600 ug/kg optimal dose; format: functional, Mus musculus; how it was run: as §1
P388 [4] = assay: Median survival time observed in P-388 cells infected male CDF1 hybrid mice after intraperitoneal administration at 600 ug/kg optimal dose; format: functional, Mus musculus; how it was run: as §1
P388 [5] = assay: Median survival time observed in P-388 cells infected male CDF1 hybrid mice after intraperitoneal administration at 1800 ug/kg optimal dose; format: functional, Mus musculus; how it was run: as §1
P388 [6] = assay: Percent increase in life span observed in P-388 cells infected male CDF1 hybrid mice after intraperitoneal administration at 1800 ug/kg optimal dose; format: functional, Mus musculus; how it was run: as §1
P388 [7] = assay: Percent increase in life span observed in P-388 cells infected male CDF1 hybrid mice after intraperitoneal administration at 125 ug/kg optimal dose; format: functional, Mus musculus; how it was run: as §1
Bos taurus = organism: Bos taurus; assay: Melting temperature of DNA-drug complex minus melting temperature of purified calf-thymus DNA; format: functional
How it was run: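 Calf-thymus DNA, purified. ΔTm is the Tm of the DNA-drug complex minus the Tm of DNA alone. Medium was 0.01 M phosphate buffer, pH 7.0, with EDTA.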

P388 [8] = assay: Median survival time observed in P-388 cells infected male CDF1 hybrid mice after intraperitoneal administration at 125 ug/kg optimal dose; format: functional, Mus musculus; how it was run: as §1
P388 [9] = assay: Percent increase in life span observed in P-388 cells infected male CDF1 hybrid mice after intraperitoneal administration at 450 ug/kg optimal dose; format: functional, Mus musculus; how it was run: as §1
P388 [10] = assay: Median survival time observed in P-388 cells infected male CDF1 hybrid mice after intraperitoneal administration at 450 ug/kg optimal dose; format: functional, Mus musculus; how it was run: as §1
P388 [11] = assay: Median survival time observed in P-388 cells infected male CDF1 hybrid mice after intraperitoneal administration at 1200 ug/kg optimal dose; format: functional, Mus musculus; how it was run: as §1
P388 [12] = assay: Percent increase in life span observed in P-388 cells infected male CDF1 hybrid mice after intraperitoneal administration at 1200 ug/kg optimal dose; format: functional, Mus musculus; how it was run: as §1
P388 [13] = assay: Percent increase in life span observed in P-388 cells infected male CDF1 hybrid mice after intraperitoneal administration at 900 ug/kg optimal dose; format: functional, Mus musculus; how it was run: as §1
P388 [14] = assay: Median survival time observed in P-388 cells infected male CDF1 hybrid mice after intraperitoneal administration at 900 ug/kg optimal dose; format: functional, Mus musculus; how it was run: as §1

Cc1c2oc3c(C)c4oc(-c5ccccc5)nc4c(C(=O)N[C@@H]4C(=O)N[C@H](C(C)C)C(=O)N5CCC[C@H]5C(=O)N(C)CC(=O)N(C)[C@@H](C(C)C)C(=O)O[C@@H]4C)c3nc-2c(C(=O)N[C@@H]2C(=O)N[C@H](C(C)C)C(=O)N3CCC[C@H]3C(=O)N(C)CC(=O)N(C)[C@@H](C(C)C)C(=O)O[C@@H]2C)cc1=O
ILS (P388 [1]): 300% | MST (P388 [2]): 44 days | IC50 (CCRF-CEM): 0.31 µg/mL (≈ 0.228 µM) | Cures (Mus musculus): 2

Cc1ccc(C(=O)N[C@@H]2C(=O)N[C@H](C(C)C)C(=O)N3CCC[C@H]3C(=O)N(C)CC(=O)N(C)[C@@H](C(C)C)C(=O)O[C@@H]2C)c2c1Oc1c(c(C(=O)N[C@@H]3C(=O)N[C@H](C(C)C)C(=O)N4CCC[C@H]4C(=O)N(C)CC(=O)N(C)[C@@H](C(C)C)C(=O)O[C@@H]3C)c3nc(-c4ccccc4)c(=O)oc3c1C)N2
ILS (P388 [3]): 309% | MST (P388 [4]): 45 days | IC50 (CCRF-CEM): 0.44 µg/mL (≈ 0.321 µM) | Cures (Mus musculus): 2

Cc1ccc(C(=O)N[C@@H]2C(=O)N[C@H](C(C)C)C(=O)N3CCC[C@H]3C(=O)N(C)CC(=O)N(C)[C@@H](C(C)C)C(=O)O[C@@H]2C)c2c1Oc1c(c(C(=O)N[C@@H]3C(=O)N[C@H](C(C)C)C(=O)N4CCC[C@H]4C(=O)N(C)CC(=O)N(C)[C@@H](C(C)C)C(=O)O[C@@H]3C)c3nc(-c4c(F)c(F)c(F)c(F)c4F)oc3c1C)N2
MST (P388 [5]): 19 days | IC50 (CCRF-CEM): 12.5 µg/mL (≈ 8.72 µM) | Cures (Mus musculus): 0 | ILS (P388 [6]): 72%

Cc1c2oc3c(C)ccc(C(=O)N[C@@H]4C(=O)N[C@H](C(C)C)C(=O)N5CCC[C@H]5C(=O)N(C)CC(=O)N(C)[C@@H](C(C)C)C(=O)O[C@@H]4C)c3nc-2c(C(=O)N[C@@H]2C(=O)N[C@H](C(C)C)C(=O)N3CCC[C@H]3C(=O)N(C)CC(=O)N(C)[C@@H](C(C)C)C(=O)O[C@@H]2C)c(N)c1=O [DACTINOMYCIN] (I: T[dV]P[Sar][NMeV] / II: T[dV]P[Sar][NMeV]; ester I:1-I:C, II:1-II:C; linker I:N-II:N via Actinocin(1to9))
ILS (P388 [7]): 136% | ΔTm (Bos taurus): 7.1 °C | MST (P388 [8]): 26 days | IC50 (CCRF-CEM): 0.04 µg/mL (≈ 0.0319 µM) | Cures (Mus musculus): 1

Cc1nc2c(C(=O)N[C@@H]3C(=O)N[C@H](C(C)C)C(=O)N4CCC[C@H]4C(=O)N(C)CC(=O)N(C)[C@@H](C(C)C)C(=O)O[C@@H]3C)c3nc4c(C(=O)N[C@@H]5C(=O)N[C@H](C(C)C)C(=O)N6CCC[C@H]6C(=O)N(C)CC(=O)N(C)[C@@H](C(C)C)C(=O)O[C@@H]5C)cc(=O)c(C)c-4oc3c(C)c2o1
ILS (P388 [9]): 182% | MST (P388 [10]): 31 days | IC50 (CCRF-CEM): 0.23 µg/mL (≈ 0.178 µM) | Cures (Mus musculus): 1

Cc1nc2c(C(=O)N[C@@H]3C(=O)N[C@H](C(C)C)C(=O)N4CCC[C@H]4C(=O)N(C)CC(=O)N(C)[C@@H](C(C)C)C(=O)O[C@@H]3C)c3c(c(C)c2o1)Oc1c(C)ccc(C(=O)N[C@@H]2C(=O)N[C@H](C(C)C)C(=O)N4CCC[C@H]4C(=O)N(C)CC(=O)N(C)[C@@H](C(C)C)C(=O)O[C@@H]2C)c1N3
IC50 (CCRF-CEM): 2.9 µg/mL (≈ 2.26 µM) | Cures (Mus musculus): 0 | MST (P388 [11]): 21 days | ILS (P388 [12]): 91%

Cc1c2oc3c(C)c4oc(-c5c(F)c(F)c(F)c(F)c5F)nc4c(C(=O)N[C@@H]4C(=O)N[C@H](C(C)C)C(=O)N5CCC[C@H]5C(=O)N(C)CC(=O)N(C)[C@@H](C(C)C)C(=O)O[C@@H]4C)c3nc-2c(C(=O)N[C@@H]2C(=O)N[C@H](C(C)C)C(=O)N3CCC[C@H]3C(=O)N(C)CC(=O)N(C)[C@@H](C(C)C)C(=O)O[C@@H]2C)cc1=O
ILS (P388 [13]): 172% | IC50 (CCRF-CEM): 0.63 µg/mL (≈ 0.435 µM) | MST (P388 [14]): 3 days | Cures (Mus musculus): 1

Cc1ccc(C(=O)N[C@@H]2C(=O)N[C@H](C(C)C)C(=O)N3CCC[C@H]3C(=O)N(C)CC(=O)N(C)[C@@H](C(C)C)C(=O)O[C@@H]2C)c2c1Oc1c(c(C(=O)N[C@@H]3C(=O)N[C@H](C(C)C)C(=O)N4CCC[C@H]4C(=O)N(C)CC(=O)N(C)[C@@H](C(C)C)C(=O)O[C@@H]3C)c3nc(-c4ccccc4Cl)c(=O)oc3c1C)N2
IC50 (CCRF-CEM): 1.8 µg/mL (≈ 1.28 µM) | Cures (Mus musculus): 1 | MST (P388 [11]): 30 days | ILS (P388 [12]): 172%

Cc1ccc(C(=O)N[C@@H]2C(=O)N[C@H](C(C)C)C(=O)N3CCC[C@H]3C(=O)N(C)CC(=O)N(C)[C@@H](C(C)C)C(=O)O[C@@H]2C)c2c1Oc1c(c(C(=O)N[C@@H]3C(=O)N[C@H](C(C)C)C(=O)N4CCC[C@H]4C(=O)N(C)CC(=O)N(C)[C@@H](C(C)C)C(=O)O[C@@H]3C)c3nc(-c4ccc(Cl)cc4)c(=O)oc3c1C)N2
ILS (P388 [3]): 164% | MST (P388 [4]): 29 days | IC50 (CCRF-CEM): 1.6 µg/mL (≈ 1.14 µM) | Cures (Mus musculus): 0

— ChEMBL document CHEMBL1122395, “Tetracyclic chromophoric analogues of actinomycin D: synthesis, structure elucidation and interconvertibility from one form to another, antitumor activity, and structure-activity relationships” (1983)
